Publication PMC3582828 (European journal of medicinal chemistry, 2012)

Tests used:
PDE9 = PDE9 (Homo sapiens, UniProt O76083); assay: PDE enzyme assay; assay type: biochemical; conditions: selectivity ratio IC50 PDE9 / IC50 PDE5
PDE11 = PDE11 (Homo sapiens, UniProt Q9HCR9); assay: PDE enzyme assay; assay type: biochemical; conditions: selectivity ratio IC50 PDE11 / IC50 PDE5
[1] = test system: LTP in slices from APP/PS1 mice; assay: LTP in hippocampal slices from APP/PS1 mice; design: species or system APP/PS1 mouse; conditions: 50 nM through bath solution for 10 min prior to θ-burst
PDE10 = PDE10 (Homo sapiens, UniProt Q9Y233); assay: PDE enzyme assay; assay type: biochemical; conditions: selectivity ratio IC50 PDE10 / IC50 PDE5
PDE10, sequence (Q9Y233 whole entry): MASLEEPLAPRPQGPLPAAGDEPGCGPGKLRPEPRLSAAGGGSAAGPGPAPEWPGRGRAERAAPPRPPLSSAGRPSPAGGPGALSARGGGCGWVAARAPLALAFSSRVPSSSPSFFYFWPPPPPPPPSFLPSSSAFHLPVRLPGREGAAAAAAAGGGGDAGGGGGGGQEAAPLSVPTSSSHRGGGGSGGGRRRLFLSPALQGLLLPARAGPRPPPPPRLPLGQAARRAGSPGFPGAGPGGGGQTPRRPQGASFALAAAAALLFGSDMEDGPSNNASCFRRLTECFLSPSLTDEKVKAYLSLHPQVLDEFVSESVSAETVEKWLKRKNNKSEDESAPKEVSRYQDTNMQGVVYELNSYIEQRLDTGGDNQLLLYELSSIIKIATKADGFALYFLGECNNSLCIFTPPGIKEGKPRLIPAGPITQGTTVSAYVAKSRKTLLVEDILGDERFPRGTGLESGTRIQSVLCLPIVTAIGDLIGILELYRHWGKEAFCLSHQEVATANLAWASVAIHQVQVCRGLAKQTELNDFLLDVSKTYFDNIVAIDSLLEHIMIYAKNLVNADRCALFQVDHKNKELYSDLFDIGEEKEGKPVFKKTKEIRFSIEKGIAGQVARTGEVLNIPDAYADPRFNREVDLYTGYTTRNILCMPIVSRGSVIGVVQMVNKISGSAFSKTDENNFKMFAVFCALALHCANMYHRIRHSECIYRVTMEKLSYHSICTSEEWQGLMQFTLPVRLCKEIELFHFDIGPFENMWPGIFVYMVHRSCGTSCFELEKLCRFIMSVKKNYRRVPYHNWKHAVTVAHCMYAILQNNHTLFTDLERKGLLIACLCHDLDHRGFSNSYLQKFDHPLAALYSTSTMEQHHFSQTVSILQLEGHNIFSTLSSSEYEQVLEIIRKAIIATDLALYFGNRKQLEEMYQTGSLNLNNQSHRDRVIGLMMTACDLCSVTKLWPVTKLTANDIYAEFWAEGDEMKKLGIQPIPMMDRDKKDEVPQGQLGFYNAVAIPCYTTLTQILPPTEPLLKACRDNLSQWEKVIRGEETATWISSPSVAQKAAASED

PDE7 = assay: PDE enzyme assay; assay type: biochemical; conditions: for IC50: read-out: PDE7 IC50, Data obtained by BPS Bioscience; for PDEX/PDE5 (PDE7): selectivity ratio IC50 PDE7 / IC50 PDE5
Procedure, shortened: (§1)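 Each PDE was incubated at room temperature for 60 min in PDE assay buffer with 100 nM FAM-cGMP or FAM-cAMP substrate, 0.125 ng enzyme and test compound. A 1:100 binding-agent solution was then added for 60 min at room temperature.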

PDE1 = assay: PDE enzyme assay; assay type: biochemical; conditions: for IC50: read-out: PDE1 IC50, Data obtained by BPS Bioscience; for PDEX/PDE5 (PDE1): selectivity ratio IC50 PDE1 / IC50 PDE5
Procedure, shortened: as §1

APP/PS1 mice = assay: 2-day radial arm water maze; assay type: in vivo, APP/PS1 mouse; conditions: 3 mg/kg, i.p., for 3 weeks; 3–4 month old APP/PS1 mice; vehicle ~3 errors
PDE3 = assay: PDE enzyme assay; assay type: biochemical; conditions: for IC50: read-out: PDE3 IC50, Data obtained by BPS Bioscience; for PDEX/PDE5 (PDE3): selectivity ratio IC50 PDE3 / IC50 PDE5
Procedure, shortened: as §1

PDE8 = assay: PDE enzyme assay; assay type: biochemical; conditions: selectivity ratio IC50 PDE8 / IC50 PDE5
PDE5 = PDE5 (Homo sapiens, UniProt O76074); assay: PDE enzyme assay; assay type: biochemical; conditions: ratio IC50 PDE5 / IC50 PDE5
PDE2 = PDE2 (Homo sapiens, UniProt O00408); assay: PDE enzyme assay; assay type: biochemical; conditions: selectivity ratio IC50 PDE2 / IC50 PDE5
PDE2, sequence (O00408 whole entry): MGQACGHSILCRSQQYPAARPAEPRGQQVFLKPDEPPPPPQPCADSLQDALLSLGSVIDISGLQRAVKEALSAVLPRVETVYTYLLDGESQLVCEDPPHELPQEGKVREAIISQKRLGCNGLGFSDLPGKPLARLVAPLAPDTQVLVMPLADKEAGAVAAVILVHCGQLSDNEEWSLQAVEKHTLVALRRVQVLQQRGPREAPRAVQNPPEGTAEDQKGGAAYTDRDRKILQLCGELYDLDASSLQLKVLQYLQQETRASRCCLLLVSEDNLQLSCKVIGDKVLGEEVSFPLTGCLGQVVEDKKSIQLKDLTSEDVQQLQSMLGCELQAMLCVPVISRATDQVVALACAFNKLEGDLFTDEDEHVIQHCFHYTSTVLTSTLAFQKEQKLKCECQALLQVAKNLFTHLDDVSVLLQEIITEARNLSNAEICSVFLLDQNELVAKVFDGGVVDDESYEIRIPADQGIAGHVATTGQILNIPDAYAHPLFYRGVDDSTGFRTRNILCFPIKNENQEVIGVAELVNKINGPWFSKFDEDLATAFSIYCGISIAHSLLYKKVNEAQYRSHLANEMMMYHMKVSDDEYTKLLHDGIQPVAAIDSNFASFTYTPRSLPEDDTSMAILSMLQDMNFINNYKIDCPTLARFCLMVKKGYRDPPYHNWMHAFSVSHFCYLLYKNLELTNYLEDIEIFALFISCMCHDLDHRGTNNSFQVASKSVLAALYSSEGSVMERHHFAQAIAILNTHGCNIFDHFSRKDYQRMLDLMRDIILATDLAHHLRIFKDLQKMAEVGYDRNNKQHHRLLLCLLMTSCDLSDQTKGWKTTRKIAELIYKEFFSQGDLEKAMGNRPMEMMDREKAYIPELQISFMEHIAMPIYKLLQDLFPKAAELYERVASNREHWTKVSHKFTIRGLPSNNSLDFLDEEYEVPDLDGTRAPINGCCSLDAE

PDE4 = assay: PDE enzyme assay; assay type: biochemical; conditions: for IC50: read-out: PDE4 IC50, Data obtained by BPS Bioscience; for PDEX/PDE5 (PDE4): selectivity ratio IC50 PDE4 / IC50 PDE5
Procedure, shortened: as §1

[2] = Pharmacokinetics in mouse brain tissue and plasma; assay type: in vivo, male BALB/c mice
Procedure, shortened: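 Test compound was dosed at 50 mg/kg p.o. in 0.05% aqueous methylcellulose. Plasma (retro-orbital blood, heparin) and brain were taken at 0, 0.25, 0.5, 1, 2 and 4 h, with 3 mice per time point. Brain was rinsed in cold saline and homogenised in methanol. LC/MS/MS used an internal standard and 1/x2-weighted linear regression. Penetration was expressed as brain/plasma Cmax and AUC ratios.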

PDE11, sequence (Q9HCR9 whole entry): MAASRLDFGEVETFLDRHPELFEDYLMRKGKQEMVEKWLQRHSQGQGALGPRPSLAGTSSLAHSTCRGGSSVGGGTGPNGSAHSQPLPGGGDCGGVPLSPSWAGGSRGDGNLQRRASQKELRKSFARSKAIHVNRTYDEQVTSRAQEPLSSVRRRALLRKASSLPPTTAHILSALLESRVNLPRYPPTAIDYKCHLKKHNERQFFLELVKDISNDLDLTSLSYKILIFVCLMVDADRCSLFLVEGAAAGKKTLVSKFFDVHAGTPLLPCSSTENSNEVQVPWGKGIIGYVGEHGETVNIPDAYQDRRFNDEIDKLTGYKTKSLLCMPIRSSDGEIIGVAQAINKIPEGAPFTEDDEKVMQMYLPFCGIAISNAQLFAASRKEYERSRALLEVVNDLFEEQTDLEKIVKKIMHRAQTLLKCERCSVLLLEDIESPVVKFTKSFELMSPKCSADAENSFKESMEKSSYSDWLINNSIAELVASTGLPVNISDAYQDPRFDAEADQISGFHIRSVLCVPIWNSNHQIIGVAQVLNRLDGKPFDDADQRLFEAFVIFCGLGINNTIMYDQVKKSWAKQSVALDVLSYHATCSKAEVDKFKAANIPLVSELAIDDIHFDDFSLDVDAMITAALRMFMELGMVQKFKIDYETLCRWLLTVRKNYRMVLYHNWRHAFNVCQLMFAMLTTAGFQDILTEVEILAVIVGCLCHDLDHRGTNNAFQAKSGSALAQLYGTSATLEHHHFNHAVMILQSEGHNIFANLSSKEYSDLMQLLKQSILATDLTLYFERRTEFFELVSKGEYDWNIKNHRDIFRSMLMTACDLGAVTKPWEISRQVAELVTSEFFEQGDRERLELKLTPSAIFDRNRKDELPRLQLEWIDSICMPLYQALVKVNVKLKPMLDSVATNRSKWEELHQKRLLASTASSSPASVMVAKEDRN
PDE9, sequence (O76083 whole entry): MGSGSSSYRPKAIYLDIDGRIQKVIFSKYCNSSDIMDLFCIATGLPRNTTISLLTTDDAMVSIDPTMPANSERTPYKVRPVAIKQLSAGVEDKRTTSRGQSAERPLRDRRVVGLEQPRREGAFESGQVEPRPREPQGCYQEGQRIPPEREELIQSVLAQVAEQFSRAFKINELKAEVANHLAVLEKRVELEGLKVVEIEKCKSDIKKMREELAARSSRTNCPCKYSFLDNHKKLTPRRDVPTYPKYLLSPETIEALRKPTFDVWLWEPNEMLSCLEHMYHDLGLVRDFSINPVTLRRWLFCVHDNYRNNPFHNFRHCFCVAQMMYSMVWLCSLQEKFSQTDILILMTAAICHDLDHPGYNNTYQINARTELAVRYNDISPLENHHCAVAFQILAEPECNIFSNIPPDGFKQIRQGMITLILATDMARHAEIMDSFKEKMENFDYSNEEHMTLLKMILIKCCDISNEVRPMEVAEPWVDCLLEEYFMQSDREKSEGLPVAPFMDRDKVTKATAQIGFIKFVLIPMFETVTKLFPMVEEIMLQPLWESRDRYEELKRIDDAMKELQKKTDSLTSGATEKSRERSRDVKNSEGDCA

COc1ccc(CNc2c(CO)cnc3c(C4CC4)cc(C#N)cc23)cc1Cl [7a, 4-[(3-chloro-4-methoxybenzyl)amino]-8-cyclopropyl-3-(hydroxymethyl) quinoline-6-carbonitrile]
PDEX/PDE5 (PDE9) (PDE9): >10^4 | PDEX/PDE5 (PDE11) (PDE11): >10^4 | Effect on LTP in WT slices [1]: no effect | PDEX/PDE5 (PDE10) (PDE10): >10^4 | IC50 (PDE7): > 10 µM | PDEX/PDE5 (PDE7) (PDE7): >10^4 | IC50 (PDE1): > 10 µM | PDEX/PDE5 (PDE1) (PDE1): >10^4 | Errors in the 2-day RAWM test (APP/PS1 mice): less than 2 errors | IC50 (PDE3): > 10 µM | PDEX/PDE5 (PDE3) (PDE3): >10^4 | PDEX/PDE5 (PDE8) (PDE8): >10^4 | PDEX/PDE5 (PDE5) (PDE5): 1 | PDEX/PDE5 (PDE2) (PDE2): >10^4 | IC50 (PDE4): > 10 µM | PDEX/PDE5 (PDE4) (PDE4): >10^4 | Blood brain barrier penetration [2]: readily crosses the blood brain barrier

COc1ccc(CNc2c(CO)cnc3c(N(C)C)cc(C#N)cc23)cc1Cl [7b, 4-[(3-chloro-4-methoxybenzyl)amino]-8-(N,N-dimethylamino)-3-(hydroxymethyl) quinoline-6-carbonitrile]
PDEX/PDE5 (PDE9) (PDE9): >10^4 | PDEX/PDE5 (PDE11) (PDE11): >10^4 | PDEX/PDE5 (PDE10) (PDE10): >10^4 | IC50 (PDE7): > 10 µM | PDEX/PDE5 (PDE7) (PDE7): >10^4 | IC50 (PDE1): > 10 µM | PDEX/PDE5 (PDE1) (PDE1): >10^4 | IC50 (PDE3): > 10 µM | PDEX/PDE5 (PDE3) (PDE3): >10^4 | PDEX/PDE5 (PDE8) (PDE8): >10^4 | PDEX/PDE5 (PDE5) (PDE5): 1 | PDEX/PDE5 (PDE2) (PDE2): >10^4 | IC50 (PDE4): > 10 µM | PDEX/PDE5 (PDE4) (PDE4): >10^4
